For data set [1], the system named is Leptinotarsa decemlineata. As to the kind of experiment: Antifeedant activity against adult Leptinotarsa decemlineata in host plant assessed as feeding inhibition. It counts as functional, organism-based. The essentials:
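Choice feeding assay with adult beetles. Percent feeding inhibition was calculated. Compounds giving over 50% inhibition went on to a dose-response test, and EC50 (dose for 50% feeding reduction, µg/cm2) was derived by linear regression of % inhibition on log dose.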

The test system of data set [2] is Leptinotarsa decemlineata. As to the kind of experiment: Mortality in adult Leptinotarsa decemlineata in host plant measured after 72 hr. It is filed as functional. Also on record: concentration or dose not given beside the values. The essentials:
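Test compounds in DMSO (10 µg/insect) were injected into the hemolymph of 20 adult beetles. Mortality was recorded for up to 3 days (72 h), analysed with contingency tables and corrected by Abbott's method.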

Data set [3] can be described thus: Cytotoxicity in mammalian Cricetulus griseus CHO (Chinese hamster ovary) cells measured after 48 hr by MTT assay. The conditions noted are these: read-out: LD50.
For data set [4], the system named is Spodoptera littoralis. Description: Effect on weight gain in L6 larvae Spodoptera littoralis assessed as biomass compound injected orally relative to control. It counts as functional.
Data set [5] relates to Spodoptera littoralis. As to the kind of experiment: Effect on ingestion in L6 larvae Spodoptera littoralis assessed as consumption compound injected orally relative to control. It counts as functional.
Data set [6] relates to Spodoptera littoralis. As to the kind of experiment: Antifeedant activity against L6 larvae Spodoptera littoralis compound injected orally relative to control. It counts as functional, organism-based.

Six compounds from ChEMBL document CHEMBL3045034, “Diterpenes from Salvia broussonetii transformed roots and their insecticidal activity” (J Agric Food Chem, 2005) can be followed below.

Molecules are shown by their SMILES. Values after ≈ are worked out from the molar mass of the structure shown. Active and inactive are the calls of the source. The rule behind the calls is not given here.

Turning to `CC(C)c1cc2c(c(O)c1O)C[C@@]13CCCC(C)(C)[C@@H]1C[C@@H]2O3` [BRUSSONOL], the EC50 in data set [1] is reported as over 100 microg/cm2. The compound further showed a mortality in data set [2] of 7%. Besides, the CC50 at 48 h in data set [3] turned out to be 50.6 µg/mL (≈ 160 µM).

Take `CC(C)c1cc2c(c(O)c1O)[C@@]1(C)CCCC(C)(C)[C@@H]1CC2=O` [DEMETHYLCRYPTOJAPONOL]: the Activity in the data set with Spodoptera littoralis [4] turned out to be 105%; in the data set on Spodoptera littoralis [5], 103%. In addition, in data set [1], the EC50 was over 100 microg/cm2. This compound also yielded a mortality in data set [2] of 43%. Besides, the CC50 at 48 h in data set [3] is 36 µg/mL (≈ 114 µM). Also, the result in the data set with Spodoptera littoralis [6] was inactive.

Take `COc1c(O)c2c(c(O)c1C(C)C)C(=O)C[C@H]1C(C)(C)CCC[C@]21C` [INUROYLEANOL]: the Activity with Spodoptera littoralis [4] was found to be 106%; in the data set on Spodoptera littoralis [5], 119%. The EC50 in data set [1] is given as over 100 microg/cm2. The same compound yielded a mortality in data set [2] of 0%. Besides, the outcome in the data set on Spodoptera littoralis [6] was inactive.

On to `COc1c(C(C)C)cc2c(c1O)[C@@]1(C)CCCC(C)(C)[C@@H]1CC2`, for which the Activity with Spodoptera littoralis [4] was 102%; in the data set with Spodoptera littoralis [5] it was 91%. For the same compound, the EC50 in data set [1] turned out to be 10.2 microg/cm2. Also, the mortality in data set [2] amounted to 14%. Further, the CC50 at 48 h in data set [3] was over 100 µg/mL. Besides, the result with Spodoptera littoralis [6] was inactive.

Take `CC(C)c1cc2c(c(O)c1O)[C@@]1(C)CCCC(C)(C)[C@@H]1[C@@H](O)C2=O` [6-ALPHA-HYDROXYDEMETHYL-CRYPTOJAPONOL]: the CC50 at 48 h in data set [3] was over 100 µg/mL. Also, the result in the data set with Spodoptera littoralis [6] was inactive.

For `CC(C)c1cc2c(c(O)c1O)[C@@]1(C)CCCC(C)(C)C1=C(O)C2=O` [14-DEOXYCOLEON U], the Activity in the data set on Spodoptera littoralis [4] came to 99%; with Spodoptera littoralis [5] it was 107%. The EC50 in data set [1] is given as 1.8 microg/cm2. Besides, in data set [2], the mortality was determined as 29%. The CC50 at 48 h in data set [3] is over 100 µg/mL. The result in the data set on Spodoptera littoralis [6] was inactive.
